Measured values from ChEMBL document CHEMBL1124462, “Synthesis, DNA binding, and biological evaluation of synthetic precursors and novel analogues of netropsin” (J Med Chem, 1989).
Values after ≈ are worked out from the molar mass of the structure shown.

Legend:
[1] = system: Vesicular stomatitis virus; test: Minimum inhibitory concentration required to reduce vesicular stomatitis virus induced cytopathogenicity by 50% in primary rabbit kidney cells (PRK); format: functional
[2] = Dose required to inhibit Human T-Lymphoblast (Molt/4F) cell proliferation by 50%; format: functional; conditions: read-out: CD50 (the source's name)
Human alphaherpesvirus 2 = test: Minimum inhibitory concentration required to reduce herpes simplex virus-2(G) induced cytopathogenicity by 50% in primary rabbit kidney cells (PRK); format: functional
How it was run: (§1)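 Cell cultures (PRK, HeLa or Vero B) are infected at 100 × CCID50. Cytopathogenicity is recorded once it reaches completion in the untreated virus-infected controls. The minimum inhibitory concentration is given in μg/mL.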

[3] = system: Mammalian orthoreovirus 1; test: Minimum inhibitory concentration required to reduce reovirus-1 induced cytopathogenicity by 50% in african green monkey (VeroB)cells; format: functional; how it was run: as §1
Vero [4] = test: Minimum cytotoxic concentration required to cause a microscopically detectable alteration of normal cell morphology and show antiviral activity in african green monkey (Vero B) cells; format: functional; conditions: Chlorocebus sabaeus
Vero [5] = test: Minimum inhibitory concentration required to reduce parainfluenza virus-3 induced cytopathogenicity by 50% in african green monkey (VeroB) cells; format: functional, Human respirovirus 3; conditions: Chlorocebus sabaeus; how it was run: as §1
Human alphaherpesvirus 1 = test: Minimum inhibitory concentration required to reduce herpes simplex virus-1 (KOS) induced cytopathogenicity by 50% in primary rabbit kidney cells(PRK); format: functional; how it was run: as §1
Sindbis virus = test: Minimum inhibitory concentration required to reduce Sindbis virus induced cytopathogenicity by 50% in african green monkey (VeroB) cells; format: functional; how it was run: as §1
HeLa [6] = test: Minimum inhibitory concentration required to reduce Coxsackie virus B4 induced cytopathogenicity by 50% in HeLa cells; format: functional; conditions: Homo sapiens; how it was run: as §1
Raji = test: Dose required to inhibit Human B-Lymphoblast (Raji) cell proliferation by 50%; format: functional; conditions: read-out: CD50 (the source's name)
L1210 = test: Dose required to inhibit Murine leukemia (L1210) cell proliferation by 50%; format: functional; conditions: Mus musculus, read-out: CD50 (the source's name)
Semliki Forest virus = test: Minimum inhibitory concentration required to reduce semliki forest virus induced cytopathogenicity by 50% in african green monkey (VeroB) cells; format: functional; how it was run: as §1
HeLa [7] = test: Minimum cytotoxic concentration required to cause a microscopically detectable alteration of normal cell morphology and show antiviral activity in HeLa cells; format: functional; conditions: Homo sapiens
How it was run: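 HeLa cell cultures exposed to compound for the same duration as the antiviral assay, then examined microscopically. The minimum cytotoxic concentration is the lowest level causing detectable alteration of normal cell morphology. Values are in μg/mL.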

Oryctolagus cuniculus = species on record: Oryctolagus cuniculus; test: Minimum cytotoxic concentration required to cause a microscopically detectable alteration of normal cell morphology and show antiviral activity in primary rabbit kidney (PRK) cells; format: functional
Vero [8] = test: Minimum inhibitory concentration required to reduce Coxsackie virus B4 induced cytopathogenicity by 50% in african green monkey (VeroB) cells; format: functional, Coxsackievirus B4; conditions: Chlorocebus sabaeus; how it was run: as §1
FM3A = test: In vitro inhibition of FM3A (murine mammary carcinoma) cell proliferation.; format: functional; conditions: Mus musculus, read-out: CD50 (the source's name)
Nucleic Acid [9] = test: Association constant against polynucleotide poly (dG-dC); format: nucleic-acid assay
How it was run: (§2)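 Competition with ethidium bromide binding at 25 °C in 0.01 M cacodylate buffer, pH 7.0, with 1.26 μM ethidium bromide and 1 μM polynucleotide. Bound ethidium is estimated from its fluorescence increase (V = 34 for poly(dA-dT), 25 for poly(dG-dC)). IC50 for 50% ethidium displacement comes from a fitted competition sigmoid. Kapp is calculated from IC50 assuming a binding size of four base pairs.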

Nucleic Acid [10] = test: Association constant against the polynucleotide poly (dA-dT).; format: nucleic-acid assay; how it was run: as §2
Nucleic Acid [11] = test: Ratio of association constant of poly (dA-dT) and poly (dG-dC); format: nucleic-acid assay
How it was run: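 Kapp for poly(dA-dT) and for poly(dG-dC) is each determined by ethidium bromide competition in 0.01 M cacodylate, pH 7.0, 25 °C, with 1.26 μM ethidium and 1 μM polynucleotide. IC50 comes from a fitted competition sigmoid and is converted to Kapp assuming a four-base-pair binding size. The ratio is taken between the two polynucleotides.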

Row | Compound | MIC [1] | CC50 [2] | MIC (Human alphaherpesvirus 2) | MIC [3] | MCC (Vero [4]) | MIC (Vero [5]) | MIC (Human alphaherpesvirus 1) | MIC (Sindbis virus) | MIC (HeLa [6]) | CC50 (Raji) | CC50 (L1210) | MIC (Semliki Forest virus) | MCC (HeLa [7]) | MCC (Oryctolagus cuniculus) | MIC (Vero [8]) | CC50 (FM3A) | K app (Nucleic Acid [9]) | K app (Nucleic Acid [10]) | Ratio (Nucleic Acid [11])
1 | COC(=O)c1ccc([N+](=O)[O-])n1C | > 400 µg/mL | 66 µg/mL (≈ 358 µM) | > 400 µg/mL | > 200 µg/mL | 400 µg/mL | > 100 µg/mL | > 400 µg/mL | > 400 µg/mL | > 400 µg/mL | 62.4 µg/mL (≈ 339 µM) | 28 µg/mL (≈ 152 µM) | > 400 µg/mL | 400 µg/mL | >400 µg/mL | > 200 µg/mL | 84.7 µg/mL (≈ 460 µM) |  |  | 
2 | C[C@H](NC(=O)[C@H](C)NC(=O)[C@H](C)NC(=O)c1cc(NC(=O)c2cc(NC(=O)CNC(=N)N)cn2C)cn1C)C(=O)O | > 400 µg/mL | > 100 µg/mL | > 400 µg/mL | > 200 µg/mL | > 400 µg/mL | > 400 µg/mL | > 400 µg/mL | > 400 µg/mL | > 400 µg/mL | > 100 µg/mL | > 100 µg/mL | > 400 µg/mL | > 400 µg/mL | >400 µg/mL | > 400 µg/mL | > 100 µg/mL | 5000 M⁻¹ | < 100 M⁻¹ | < 0.02
3 | Cn1cc([N+](=O)[O-])cc1C(=O)NCCC(=N)N | > 400 µg/mL | > 50 µg/mL | > 200 µg/mL | > 200 µg/mL | > 400 µg/mL | > 200 µg/mL | > 200 µg/mL | > 200 µg/mL | > 400 µg/mL | > 50 µg/mL | > 50 µg/mL | > 200 µg/mL | > 400 µg/mL | >400 µg/mL | > 200 µg/mL |  | < 100 M⁻¹ | < 100 M⁻¹ | 
4 | CC(NC(=O)c1cc(NC(=O)c2cc(NC(=O)CNC(=N)N)cn2C)cn1C)C(=O)NC(C)C(=O)OC(C)(C)C (stereo not given) | > 200 µg/mL | > 100 µg/mL | > 200 µg/mL | > 200 µg/mL | > 400 µg/mL | > 400 µg/mL | > 200 µg/mL | > 400 µg/mL | > 400 µg/mL | 54.7 µg/mL (≈ 97.7 µM) | > 100 µg/mL | > 400 µg/mL | > 400 µg/mL | >200 µg/mL | > 400 µg/mL | > 100 µg/mL | 700 M⁻¹ | 4400 M⁻¹ | 6.29
5 | Cn1cc(NC(=O)c2cc([N+](=O)[O-])cn2C)cc1C(=O)O | > 400 µg/mL | > 100 µg/mL | > 400 µg/mL | > 400 µg/mL | > 400 µg/mL | > 200 µg/mL | > 400 µg/mL | > 400 µg/mL | > 400 µg/mL | > 100 µg/mL | > 100 µg/mL | > 400 µg/mL | > 400 µg/mL | >400 µg/mL | 150 µg/mL (≈ 513 µM) | > 100 µg/mL |  |  | 
6 | Cn1cc(NC(=O)CNC(=N)N)cc1C(=O)NCCCNCCCCN | > 400 µg/mL | > 200 µg/mL | > 400 µg/mL | > 200 µg/mL | > 400 µg/mL | > 200 µg/mL | > 400 µg/mL | > 400 µg/mL | > 400 µg/mL | > 200 µg/mL | > 200 µg/mL | > 400 µg/mL | > 400 µg/mL | >400 µg/mL | > 400 µg/mL | > 200 µg/mL |  |  | 5.26
7 | COC(=O)c1cc(NC(=O)c2cc([N+](=O)[O-])cn2C)cn1C | > 40 µg/mL | > 100 µg/mL | > 10 µg/mL | > 10 µg/mL | > 40 µg/mL | > 10 µg/mL | > 10 µg/mL | > 10 µg/mL | > 40 µg/mL | > 100 µg/mL | > 100 µg/mL | > 10 µg/mL | > 40 µg/mL | >40 µg/mL | > 10 µg/mL | > 100 µg/mL |  |  | 
